One series concerns BT-474. The series can be described thus: Antiproliferative activity against human BT-474 cells overexpressing HER2 assessed as cell growth inhibition incubated for 72 hrs by cell titer glo assay. In kind it is functional, cell-based. The conditions noted are these: BT-474, 72 h.
In another series the test system is MCF7. The series can be described thus: Antiproliferative activity against human MCF7 cells with silenced HER2 assessed as cell growth inhibition incubated for 72 hrs by cell titer glo assay. In kind it is functional, cell-based. The note with it: MCF7, 72 h. In outline:
(§1)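 Cells seeded at 1×10^4 per well, left overnight at 37 °C/5% CO2, then exposed to a concentration series of peptide (up to 200, down to 0.01 μM) for 72 h. 1% SDS and 1% DMSO served as controls. Cells were PBS-washed, CellTiter-Glo added and luminescence read. IC50 taken from three independent experiments per cell line.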

Series [1] has as its system Calu-3. The series can be described thus: Antiproliferative activity against human Calu-3 cells overexpressing HER2 assessed as cell growth inhibition incubated for 72 hrs by cell titer glo assay. The conditions noted are these: Calu-3, 72 h. Type of series: functional, cell-based. Background: ATP-based viability assays read luminescence as a measure of living cells.

In the next series the test system is A549. The series can be described thus: Antiproliferative activity against human A549 cells overexpressing HER2 assessed as cell growth inhibition incubated for 72 hrs by cell titer glo assay. Type of series: functional, cell-based. The note with it: A549, 72 h. The essentials: as §1
For series [2], the system named is Calu-3. The series can be described thus: Antitumor activity in human Calu-3 cells xenografted in Foxn1nu/Foxn1+ mouse assessed as reduction in tumor growth at 6 mg/kg, IT(Intratumoral) administered thrice a week for 21 days in presence of trastu-zumab and measured on day 21 relative to control. In kind it is functional, organism-based. The note with it: time 21.0 day. In general terms: In xenograft studies the graft and the host belong to different species.

The test system of series [3] is Calu-3. The series can be described thus: Antitumor activity in human Calu-3 cells xenografted in Foxn1nu/Foxn1+ mouse assessed as reduction in tumor growth at 8 mg/kg, IT(Intratumoral) administered thrice a week for 21 days and measured on day 21 relative to control. The note with it: time 21.0 day.
A short description of series [4]: Toxicity in BALB/c mouse assessed as increase in Ki-67 expression at 5 ug/ml, iv administered on day 0 and 10 and spleenocytes collected on day 13 and incubated for 48 hrs by flow cytometry analysis. In kind it is organism-based. The note with it: in vivo, 360 h, dose 5 µg/ml, time 15 day. In outline: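 Splenocytes from PBS- or peptide-primed BALB/c mice (6 mg/kg i.v. days 0 and 10; harvested day 13) cultured 48 h with concanavalin A 5 μg/mL. Ki67 in CD3+ cells measured by flow cytometry after viability, surface and intracellular staining.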
Background: Flow cytometry measures light scatter and fluorescence of single cells or particles in a stream.

A further series concerns MCF-10A. The series can be described thus: Cytotoxicity against human MCF-10A cells assessed as cell growth inhibition incubated for 72 hrs by cell titer glo assay. Type of series: cell-based. In outline: as §1

The source made the active and inactive calls. The calls are words filed in the database; no cut-off is given here. Starred links: 1 amine or outer side, 2 acyl side, 3 side chain; linkers in the order of their positions; H or OH if unused. Positions of bridges follow the written chain, without caps; N, C: chain ends. Non-standard residues stand in square brackets, D forms with d. Residues, ends and D or L forms follow the SMILES beside them. X1 = N=C(N)NCCC[C@H](N[*:2])C(=O)NC(=O)[C@H](CC(=O)O)NC(=O)[*:1]; βAla(3R-(1-naphthyl)) = O=C(C[C@@H](N[*:1])c1cccc2ccccc12)[*:2]; βAla(3S-(1-naphthyl)) = O=C(C[C@H](N[*:1])c1cccc2ccccc12)[*:2]

As a reminder, the IC50 is the concentration that gives 50% inhibition. As for `CC[C@H](C)[C@H]1C(=O)NC(=O)[C@H](CCCNC(=N)N)NC(=O)C[C@H](c2cccc3ccccc23)NC(=O)N[C@H]2CSSC[C@H](NC(=O)C[C@H](c3cccc4ccccc34)NC(=O)[C@H](CCCNC(=N)N)NC(=O)[C@@H]3CCCN3C(=O)[C@@H]3CCCN13)C(=O)N[C@@H](Cc1ccccc1)C(=O)N1CCC[C@H]1C(=O)N[C@@H](CC(=O)O)C(=O)NC(=O)[C@H](CC(=O)O)NC(=O)[C@H](Cc1ccccc1)NC2=O`, the IC50 in the series with BT-474 is 2.94 µM; with MCF7, > 50 µM.
As for `CC[C@H](C)[C@@H]1NC(=O)[C@@H]2CSSC[C@H](NC(=O)[C@H](CCCNC(=N)N)NC(=O)CNC(=O)[C@H](CC(=O)O)NC(=O)[C@@H]3CCCN3C(=O)N[C@@H](Cc3ccccc3)C(=O)N2)C(=O)N[C@@H]([C@H](C)O)C(=O)N[C@@H](CCCCN)C(=O)N([C@@H](CO)C(=O)O)C(=O)[C@H]([C@@H](C)CC)NC(=O)[C@@H]2CCCN2C(=O)[C@@H]2CCCN2C1=O`, the IC50 in the series with Calu-3 [1] and with A549 was > 100 µM throughout.
Regarding `N=C(N)NCCC[C@@H]1NC(=O)[C@H]2CCCN2C(=O)[C@@H]2CCCN2C(=O)[C@H](CCCNC(=N)N)NC(=O)C[C@H](c2cccc3ccccc23)NC(=O)N[C@H]2CSSC[C@H](NC(=O)C[C@H](c3cccc4ccccc34)NC1=O)C(=O)N[C@@H](Cc1ccccc1)C(=O)N[C@@H](CC(=O)O)C(=O)NC(=O)[C@H](CC(=O)O)NC(=O)[C@H](Cc1ccccc1)NC2=O`, the values for the IC50 in the series on BT-474 and in the series on MCF7 were 3.65 µM and > 50 µM, respectively.
For `N=C(N)NCCC[C@@H]1NC(=O)[C@H]2CCCN2C(=O)[C@@H]2CCCN2C(=O)[C@H](CCCNC(=N)N)NC(=O)C[C@H](c2cccc3ccccc23)NC(=O)N[C@H]2CSSC[C@H](NC(=O)C[C@H](c3cccc4ccccc34)NC1=O)C(=O)N[C@@H](Cc1ccccc1)C(=O)NC(=O)[C@H](Cc1ccccc1)NC2=O`, in that order: 5.23 µM and > 50 µM.
For `Cc1ccc(OCC(O)C(C)NC(C)C)c2c1CCC2` (stereo unspecified), the result with Calu-3 [2] and with Calu-3 [3] was Active.
`CC[C@H](C)[C@@H]1NC(=O)[C@@H]2CCCN2C(=O)[C@@H]2CCCN2C(=O)NC(=O)[C@H](CC(=O)O)NC(=O)[C@H](Cc2ccccc2)NC(=O)[C@@H]2CSSC[C@H](NC(=O)N[C@H](c3cccc4ccccc34)CC(=O)N[C@@H](CCCNC(=N)N)C(=O)N3CCC[C@H]3C(=O)NCC(=O)N[C@@H](CCCNC(=N)N)C(=O)N[C@H](c3cccc4ccccc34)CC(=O)N2)C(=O)N[C@@H](Cc2ccccc2)C(=O)NC(=O)[C@H](CC(=O)O)NC(=O)[C@H](CO)NC1=O`: the IC50 with BT-474 is 7.22 µM; in the series on MCF7, > 30 µM.
In the case of `NCCCC[C@H](N)C(=O)N[C@@H](CC(=O)N[C@@H](Cc1ccccc1)C(=O)O)c1ccc(-c2ccccc2)cc1`, the IC50 in the series with BT-474, in the series on Calu-3 [1], with MCF7 and in the series with A549 was > 100 µM each time.
Take `CC[C@H](C)[C@@H]1NC(=O)[C@H](CO)NC(=O)[C@H](CC(=O)O)NC(=O)[C@H](Cc2ccccc2)NC(=O)[C@@H]2CSSC[C@H](NC(=O)[C@H](Cc3ccccc3)NC(=O)[C@H](CC(=O)O)NC1=O)C(=O)N[C@H](c1cccc3ccccc13)CC(=O)N[C@@H](CCCNC(=N)N)C(=O)NC(=O)[C@H](CC(=O)O)NC(=O)N[C@@H](CCCNC(=N)N)C(=O)N[C@H](c1cccc3ccccc13)CC(=O)N2` (R[βAla(3S-(1-naphthyl))]CFDSIDFC[βAla(3S-(1-naphthyl))]; disulfide 3-10; linker N-C via X1): the IC50 in the series on BT-474 was 4.16 µM; with MCF7, > 50 µM.
`Cc1cn(C2C[C@H](N=[N+]=[N-])[C@@H](CO)O2)c(=O)[nH]c1=O` (stereo partly specified): the Activity entry in series [4] is listed as “Toxic”.
As to `N=C(N)NCCC[C@@H]1NC(=O)[C@H]2CCCN2C(=O)[C@@H]2CCCN2C(=O)[C@H](CCCNC(=N)N)NC(=O)C[C@H](c2cccc3ccccc23)NC(=O)[C@H](Cc2ccccc2)NC(=O)[C@H](CC(=O)O)NC(=O)[C@H](CC(=O)O)NC(=O)[C@H](Cc2ccccc2)NC(=O)C[C@H](c2cccc3ccccc23)NC1=O` (cyclo(DDF[βAla(3R-(1-naphthyl))]RP[dP]R[βAla(3R-(1-naphthyl))]F)), the values for the IC50 in the series on MCF7 and in the series on MCF-10A were > 50 µM and 40 µM, respectively.
